This is an account of results in ChEMBL document CHEMBL3351561, “Discovery of 9-(1-anilinoethyl)-2-morpholino-4-oxo-pyrido[1,2-a]pyrimidine-7-carboxamides as PI3Kβ/δ inhibitors for the treatment of PTEN-deficient tumours” (Bioorg Med Chem Lett, 2014).

≈ marks a conversion by molar mass, not a printed value. Bounds are passed on as bounds.

Data set [1] addresses T1, Phosphatidylinositol 4,5-bisphosphate 3-kinase catalytic subunit beta isoform (Homo sapiens, UniProt P42338). Nature of the data set: Inhibition of PI3Kbeta in human MAD-MB-468 cells assessed as inhibition of Ser473 Akt phosphorylation by cellular potency assay.
A short description of data set [2]: Apparent permeability from apical (pH 6.5) to […] of human Caco2 cells. The class given is ADME, cell-based. The settings on record: Caco-2, pH 6.5.
A short description of data set [3]: Intrinsic clearance in human hepatocytes measured per 10^6 cells. The settings on record: read-out: CLH. The class given is ADME, cell-based, Hepatocyte. The procedure, abridged: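 Intrinsic clearance was measured in human hepatocytes and is expressed in µL/min/10^6 cells.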
Data set [4] in a line: Solubility of the compound in phosphate buffer at pH 7.4. The class given is physicochemical. The procedure, abridged: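 Solubility was measured from solid material in phosphate buffer at pH 7.4.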
For data set [5], the species on record is Homo sapiens. Nature of the data set: Ratio of IC50 for human recombinant PI3Kalpha to IC50 human recombinant PI3Kbeta. The essentials:
(§1)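 Ratio is taken from enzyme IC50 values, each the geometric mean of 3 or more determinations. In the PI3Kβ enzyme assay, functional enzyme concentration was measured experimentally. The tight-binding limit, half that concentration, is 10 nM, so β IC50 values near that floor set a cap on the ratio.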

The species entered for data set [6] is Homo sapiens. The data set is described as follows: Ratio of IC50 for human recombinant PI3Kgamma to IC50 human recombinant PI3Kbeta. The procedure, abridged:
as §1

Data set [7] is described as follows: Buffer/octanol partition coefficient, log D of the compound at pH 7.4 by shake flask method. The data set is classed as physicochemical. The essentials:
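LogD at pH 7.4 was measured by shake-flask with a buffer/octanol volume ratio of 100:1.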

Data set [8] addresses T2, Phosphatidylinositol 4,5-bisphosphate 3-kinase catalytic subunit alpha isoform (Homo sapiens, UniProt P42336). The data set is described as follows: Inhibition of human recombinant PI3Kalpha assessed as depletion of ATP substrate by Ultra Glo luciferase assay. The essentials:
(§2)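 Enzyme IC50s are reported as the geometric mean of 3 or more values.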

Data set [9] deals with T1, Phosphatidylinositol 4,5-bisphosphate 3-kinase catalytic subunit beta isoform. The data set is described as follows: Inhibition of human recombinant PI3Kbeta assessed as depletion of ATP substrate by Ultra Glo luciferase assay. The essentials: as §2
The target in data set [10] is Phosphatidylinositol 4,5-bisphosphate 3-kinase catalytic subunit gamma isoform (Homo sapiens, UniProt P48736). The data set is described as follows: Inhibition of human recombinant PI3Kgamma assessed as depletion of ATP substrate by Ultra Glo luciferase assay. The procedure, abridged:
as §2

The target of data set [11] is T3, Phosphatidylinositol 4,5-bisphosphate 3-kinase catalytic subunit delta isoform (Homo sapiens, UniProt O00329).
T3 sequence (O00329 whole entry): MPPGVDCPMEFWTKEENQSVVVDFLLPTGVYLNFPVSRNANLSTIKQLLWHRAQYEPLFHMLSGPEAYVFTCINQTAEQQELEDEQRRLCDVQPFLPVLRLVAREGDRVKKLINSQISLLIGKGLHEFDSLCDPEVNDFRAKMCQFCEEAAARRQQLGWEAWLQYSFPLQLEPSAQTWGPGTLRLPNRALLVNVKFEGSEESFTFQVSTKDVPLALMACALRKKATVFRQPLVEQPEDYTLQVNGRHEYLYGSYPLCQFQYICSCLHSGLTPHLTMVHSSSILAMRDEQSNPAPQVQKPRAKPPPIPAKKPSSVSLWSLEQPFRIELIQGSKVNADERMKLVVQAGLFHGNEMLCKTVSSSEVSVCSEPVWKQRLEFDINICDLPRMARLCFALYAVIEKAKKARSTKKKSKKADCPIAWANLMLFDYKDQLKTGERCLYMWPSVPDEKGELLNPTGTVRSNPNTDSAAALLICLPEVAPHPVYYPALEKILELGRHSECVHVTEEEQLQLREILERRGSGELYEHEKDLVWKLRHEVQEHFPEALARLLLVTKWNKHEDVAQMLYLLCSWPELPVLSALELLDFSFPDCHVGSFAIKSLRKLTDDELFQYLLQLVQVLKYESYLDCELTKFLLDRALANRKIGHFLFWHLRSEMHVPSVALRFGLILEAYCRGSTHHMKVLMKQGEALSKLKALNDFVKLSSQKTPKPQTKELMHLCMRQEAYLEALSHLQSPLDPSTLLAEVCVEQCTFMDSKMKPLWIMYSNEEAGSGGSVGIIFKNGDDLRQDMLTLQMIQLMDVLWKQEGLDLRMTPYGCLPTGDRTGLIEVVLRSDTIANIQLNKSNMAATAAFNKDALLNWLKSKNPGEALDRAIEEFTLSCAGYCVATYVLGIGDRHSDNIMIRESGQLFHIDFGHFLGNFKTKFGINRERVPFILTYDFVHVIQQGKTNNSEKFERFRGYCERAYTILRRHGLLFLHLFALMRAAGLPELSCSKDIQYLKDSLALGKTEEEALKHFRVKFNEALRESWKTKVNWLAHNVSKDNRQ
The data set is described as follows: Inhibition of human recombinant PI3Kdelta assessed as depletion of ATP substrate by Ultra Glo luciferase assay. The procedure, abridged: as §2

Data set [12] addresses T2, Phosphatidylinositol 4,5-bisphosphate 3-kinase catalytic subunit alpha isoform. The data set is described as follows: Inhibition of PI3Kalpha in human BT474 cells assessed as inhibition of […] Akt phosphorylation after 2 hrs by fluorescence assay. The data set is classed as cell-based, BT-474. The procedure, abridged: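 BT474 cells were seeded in DMEM with 10% FCS and 1% glutamine and left to adhere overnight, then treated with compound in DMSO for 2 h at 37 °C and 5% CO2. Cells were lysed with a phosphatase/protease-inhibitor buffer. Lysate was captured on anti-total-Akt plates, probed with anti-phospho-Akt Thr308 and an HRP secondary, and read by fluorescence (ex 325/em 420 nm). Values are the geometric mean of ≥2 determinations.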

Data set [13] is filed under the species Homo sapiens. The data set is described as follows: Ratio of IC50 for PI3Kalpha human BT474 cells to IC50 PI3Kbeta in human […] cells.

T2 sequence (P42336 whole entry, canonical isoform): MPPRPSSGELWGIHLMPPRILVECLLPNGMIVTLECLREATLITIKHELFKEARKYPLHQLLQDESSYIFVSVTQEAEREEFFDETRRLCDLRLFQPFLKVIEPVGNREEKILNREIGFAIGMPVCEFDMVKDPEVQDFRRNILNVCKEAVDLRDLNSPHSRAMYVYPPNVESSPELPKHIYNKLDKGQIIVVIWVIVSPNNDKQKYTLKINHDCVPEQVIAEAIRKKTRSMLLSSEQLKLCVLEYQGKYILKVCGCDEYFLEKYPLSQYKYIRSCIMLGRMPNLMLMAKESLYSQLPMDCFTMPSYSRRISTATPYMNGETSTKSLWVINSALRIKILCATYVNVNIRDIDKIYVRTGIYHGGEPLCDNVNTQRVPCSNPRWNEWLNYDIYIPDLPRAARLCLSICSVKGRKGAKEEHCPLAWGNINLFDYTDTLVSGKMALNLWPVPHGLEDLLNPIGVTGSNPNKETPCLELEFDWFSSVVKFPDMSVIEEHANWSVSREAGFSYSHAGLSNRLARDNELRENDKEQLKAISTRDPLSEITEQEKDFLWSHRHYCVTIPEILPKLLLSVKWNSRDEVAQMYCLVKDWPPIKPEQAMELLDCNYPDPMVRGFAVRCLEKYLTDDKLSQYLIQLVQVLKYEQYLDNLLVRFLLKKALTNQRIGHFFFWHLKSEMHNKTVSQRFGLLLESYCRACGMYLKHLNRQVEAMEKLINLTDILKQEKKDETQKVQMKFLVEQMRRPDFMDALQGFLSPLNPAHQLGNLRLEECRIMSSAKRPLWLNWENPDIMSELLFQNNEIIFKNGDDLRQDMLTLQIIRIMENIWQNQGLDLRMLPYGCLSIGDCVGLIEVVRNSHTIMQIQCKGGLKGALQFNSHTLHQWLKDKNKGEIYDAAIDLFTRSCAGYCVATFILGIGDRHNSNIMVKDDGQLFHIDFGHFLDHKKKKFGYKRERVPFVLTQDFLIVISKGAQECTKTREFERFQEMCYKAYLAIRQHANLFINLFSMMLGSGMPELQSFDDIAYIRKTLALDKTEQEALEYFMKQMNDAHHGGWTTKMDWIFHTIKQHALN
T1 sequence (P42338 whole entry, canonical isoform): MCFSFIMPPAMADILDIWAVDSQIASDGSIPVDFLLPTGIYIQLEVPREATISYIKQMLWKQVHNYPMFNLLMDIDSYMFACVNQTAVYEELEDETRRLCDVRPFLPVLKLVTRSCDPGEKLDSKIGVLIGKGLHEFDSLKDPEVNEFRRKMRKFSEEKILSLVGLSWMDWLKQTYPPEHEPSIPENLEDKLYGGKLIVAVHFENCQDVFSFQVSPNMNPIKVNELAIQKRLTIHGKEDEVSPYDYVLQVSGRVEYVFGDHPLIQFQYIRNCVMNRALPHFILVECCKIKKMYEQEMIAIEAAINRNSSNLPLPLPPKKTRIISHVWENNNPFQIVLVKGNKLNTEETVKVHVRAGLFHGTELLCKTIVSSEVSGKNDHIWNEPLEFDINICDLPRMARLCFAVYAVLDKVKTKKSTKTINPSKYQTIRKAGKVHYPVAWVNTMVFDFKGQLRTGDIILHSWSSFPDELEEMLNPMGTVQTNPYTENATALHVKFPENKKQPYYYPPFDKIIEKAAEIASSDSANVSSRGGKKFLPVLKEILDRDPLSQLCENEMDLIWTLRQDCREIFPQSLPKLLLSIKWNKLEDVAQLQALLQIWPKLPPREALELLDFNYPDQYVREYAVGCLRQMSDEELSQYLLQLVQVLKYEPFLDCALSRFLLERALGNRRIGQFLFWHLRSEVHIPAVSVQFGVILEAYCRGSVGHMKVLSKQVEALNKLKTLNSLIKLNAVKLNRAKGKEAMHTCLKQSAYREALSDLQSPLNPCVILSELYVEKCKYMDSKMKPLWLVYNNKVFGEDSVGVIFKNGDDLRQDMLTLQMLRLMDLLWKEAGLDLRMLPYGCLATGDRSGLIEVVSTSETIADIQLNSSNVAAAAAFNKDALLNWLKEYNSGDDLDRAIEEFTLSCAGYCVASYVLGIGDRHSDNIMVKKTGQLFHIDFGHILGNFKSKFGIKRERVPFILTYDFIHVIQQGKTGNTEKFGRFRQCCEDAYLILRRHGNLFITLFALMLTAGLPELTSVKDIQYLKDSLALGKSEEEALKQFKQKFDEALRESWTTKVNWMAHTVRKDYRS
Chain of Phosphatidylinositol 4,5-bisphosphate 3-kinase catalytic subunit gamma isoform (P48736 whole entry, canonical isoform): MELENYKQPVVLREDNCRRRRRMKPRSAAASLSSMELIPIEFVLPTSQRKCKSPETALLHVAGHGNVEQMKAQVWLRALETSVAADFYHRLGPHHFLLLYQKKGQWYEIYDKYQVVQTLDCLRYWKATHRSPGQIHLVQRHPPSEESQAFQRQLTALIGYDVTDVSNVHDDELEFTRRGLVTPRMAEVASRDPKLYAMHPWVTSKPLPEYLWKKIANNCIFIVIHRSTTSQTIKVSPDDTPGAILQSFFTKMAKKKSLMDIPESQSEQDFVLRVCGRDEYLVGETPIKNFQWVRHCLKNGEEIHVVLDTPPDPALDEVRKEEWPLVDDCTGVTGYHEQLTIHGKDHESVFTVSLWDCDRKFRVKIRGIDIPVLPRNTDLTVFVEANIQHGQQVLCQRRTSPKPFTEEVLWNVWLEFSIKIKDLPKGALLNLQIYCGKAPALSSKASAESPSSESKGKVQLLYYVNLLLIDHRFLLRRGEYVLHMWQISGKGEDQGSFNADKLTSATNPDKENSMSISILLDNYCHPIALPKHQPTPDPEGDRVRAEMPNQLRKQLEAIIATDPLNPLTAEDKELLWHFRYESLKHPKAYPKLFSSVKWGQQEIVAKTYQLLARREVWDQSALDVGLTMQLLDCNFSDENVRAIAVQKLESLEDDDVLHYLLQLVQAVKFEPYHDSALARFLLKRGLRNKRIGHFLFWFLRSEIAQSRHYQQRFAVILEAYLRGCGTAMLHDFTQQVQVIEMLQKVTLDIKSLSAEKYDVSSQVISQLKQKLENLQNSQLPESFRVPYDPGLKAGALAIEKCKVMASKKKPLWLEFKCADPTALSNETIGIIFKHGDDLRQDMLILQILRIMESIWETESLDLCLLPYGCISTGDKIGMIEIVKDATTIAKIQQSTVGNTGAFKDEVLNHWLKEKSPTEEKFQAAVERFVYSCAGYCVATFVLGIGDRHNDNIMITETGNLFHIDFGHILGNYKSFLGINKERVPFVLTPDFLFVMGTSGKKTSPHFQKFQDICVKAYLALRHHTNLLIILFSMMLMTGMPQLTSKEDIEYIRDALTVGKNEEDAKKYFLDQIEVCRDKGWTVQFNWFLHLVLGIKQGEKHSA

The IC50 is the concentration that gives 50% inhibition. As for `CC(Nc1cccc(Cl)c1)c1cc(C(=O)NCCN(C)C)cn2c(=O)cc(N3CCOCC3)nc12` (racemic), the IC50 in [1] came to 10 nM.
In general, Papp A→B refers to how fast a substance crosses the layer from the apical side. As usually defined, the solubility is the concentration that dissolves in the medium under given conditions. High values mean much dissolved substance, low ones little dissolved substance. `CC(Nc1cccc(F)c1)c1cc(C(=O)N(C)C)cn2c(=O)cc(N3CCOCC3)nc12` (racemic): the IC50 in data set [1] was determined as 39 nM. Further, the Papp A→B in [2] was found to be 39 ×10⁻⁶ cm/s. In data set [3], the hepatocyte CLint was found to be 45 µL/min/1e6 cells. The same molecule registered a solubility in [4] of 23 µM (≈ 10.1 µg/mL).
As a reminder, the logD is lipophilicity at a set pH, counting ionised and neutral species. Read a low logD as a more hydrophilic compound. Turning to `CC(Nc1ccccc1)c1cc(C(=O)N(C)C)cn2c(=O)cc(N3CCOCC3)nc12` (single isomer, unassigned; (+)), the Ratio IC50 in the data set filed under Homo sapiens [5] was 50; in the data set listed under Homo sapiens [6] it was 550; in the data set filed under Homo sapiens [13], 60. The IC50 was 156 nM in [1]; 560 nM in data set [8]; 11 nM in [9]; 6000 nM in [10]; 110 nM in data set [11]; 9600 nM in data set [12]. In addition, in [7], the logD was found to be 2.4.
For the molecule `C[C@@H](Nc1cc(F)cc(F)c1)c1cc(C(=O)N2CCN(C)CC2)cn2c(=O)cc(N3CCOCC3)nc12`, the IC50 in [1] worked out at 29 nM. In [2], the Papp A→B came to 9 ×10⁻⁶ cm/s. Further, the logD in [7] was 2.6. The hepatocyte CLint in data set [3] turned out to be 6 µL/min/1e6 cells. In [4], the solubility is above 1500 µM.
In the case of `C[C@@H](Nc1cc(F)cc(F)c1)c1cc(C(=O)N2CCOCC2)cn2c(=O)cc(N3CCOCC3)nc12`, the IC50 in data set [1] came out at 25 nM. The logD in data set [7] was determined as 2.7. Moreover, in data set [3], the hepatocyte CLint amounted to 6 µL/min/1e6 cells. In [4], this molecule displayed a solubility of 316 µM (≈ 158 µg/mL).
Consider `CC(Nc1ccc(F)cc1)c1cc(C(=O)NCCN(C)C)cn2c(=O)cc(N3CCOCC3)nc12` (racemic), for which the 50% inhibitory concentration (IC50) in data set [1] came to 12 nM. Besides, the Papp A→B in [2] came to 0.2 ×10⁻⁶ cm/s. This molecule also displayed a logD in data set [7] of 1.8.
For `CC(Nc1cccc(C(F)(F)F)c1)c1cc(C(=O)NCCN(C)C)cn2c(=O)cc(N3CCOCC3)nc12` (racemic), the IC50 in [1] is 74 nM.
Consider `CC(Nc1ccccc1F)c1cc(C(=O)NCCN(C)C)cn2c(=O)cc(N3CCOCC3)nc12` (racemic), for which the IC50 in [1] was found to be 23 nM. In data set [2], the Papp A→B came out at 0.8 ×10⁻⁶ cm/s. The logD in data set [7] stood at 1.9.
Consider `CC(Nc1cc(F)cc(F)c1)c1cc(C(=O)N(C)CCO)cn2c(=O)cc(N3CCOCC3)nc12` (racemic), for which the IC50 in data set [1] was determined as 8 nM. In addition, the logD in [7] was found to be 2.1. Besides, the hepatocyte CLint in data set [3] came out at 10 µL/min/1e6 cells. The molecule further had a solubility in [4] of 930 µM (≈ 453 µg/mL).
On to `CC(Nc1ccccc1Cl)c1cc(C(=O)NCCN(C)C)cn2c(=O)cc(N3CCOCC3)nc12` (racemic), for which, in data set [1], the IC50 amounted to 7 nM.
For `CC(Nc1cccc(F)c1)c1cc(C(=O)NCCN(C)C)cn2c(=O)cc(N3CCOCC3)nc12` (racemic), the IC50 in data set [1] amounted to 2 nM. Also, in [2], the Papp A→B was 0.3 ×10⁻⁶ cm/s. The molecule also registered a logD in [7] of 2.
With `CC(Nc1ccccc1)c1cc(C(=O)NCCN(C)C)cn2c(=O)cc(N3CCOCC3)nc12` (single isomer, unassigned; (-)), the IC50 in [1] came out at 8 nM; in data set [8] it was 370 nM; in [9], 8 nM; in data set [10], 6900 nM; in data set [11] it was 85 nM; in [12] it was 2200 nM. Besides, the Papp A→B in [2] was found to be 0.2 ×10⁻⁶ cm/s. Moreover, the logD in data set [7] was found to be 1.7.
On to `CC(Nc1cc(F)cc(Cl)c1)c1cc(C(=O)N(C)C)cn2c(=O)cc(N3CCOCC3)nc12` (single isomer, unassigned; (-)), for which the half-maximal inhibitory concentration (IC50) in data set [1] is 11 nM. The molecule further returned a logD in data set [7] of 3.5. The hepatocyte CLint in data set [3] was 19 µL/min/1e6 cells.
As to `Cc1cccc(NC(C)c2cc(C)cn3c(=O)cc(N4CCOCC4)nc23)c1` (racemic), the IC50 in [1] came to 81 nM.
For `Cc1cc(C(C)Nc2cc(F)cc(F)c2)c2nc(N3CCOCC3)cc(=O)n2c1` (configuration not stated), in data set [1], the IC50 is 9 nM.
On to `Cc1cc(C(C)Nc2ccc(F)cc2)c2nc(N3CCOCC3)cc(=O)n2c1` (racemic), for which, in data set [1], the IC50 was determined as 190 nM.
The same measure, in the same setting: the figure for `Cc1ccc(NC(C)c2cc(C(=O)NCCN(C)C)cn3c(=O)cc(N4CCOCC4)nc23)cc1` (racemic) is 530 nM.
With `CC(Nc1cccc(F)c1F)c1cc(C(=O)N(C)C)cn2c(=O)cc(N3CCOCC3)nc12` (racemic), in [1], the IC50 was found to be 73 nM. The molecule further came in with a logD in data set [7] of 2.7. For the same molecule, the hepatocyte CLint in data set [3] was 9 µL/min/1e6 cells. The molecule further yielded a solubility in data set [4] of 28 µM (≈ 12.8 µg/mL).
On to `CC(Nc1ccc(Cl)cc1)c1cc(C(=O)NCCN(C)C)cn2c(=O)cc(N3CCOCC3)nc12` (racemic), for which, in [1], the IC50 was found to be 75 nM.
In the case of `CC(Nc1cc(F)cc(F)c1F)c1cc(C(=O)N(C)C)cn2c(=O)cc(N3CCOCC3)nc12` (single isomer, unassigned; (-)), the IC50 in data set [1] was 25 nM. In [7], this molecule came in with a logD of 2.9. Also, the hepatocyte CLint in data set [3] stood at 15 µL/min/1e6 cells. In data set [4], this molecule had a solubility of 46 µM (≈ 21.9 µg/mL).
For `Cc1cc(C(C)Nc2cccc(Cl)c2)c2nc(N3CCOCC3)cc(=O)n2c1` (configuration not stated), the IC50 in data set [1] is 17 nM.
As to `CC(Nc1cc(F)c(F)c(F)c1)c1cc(C(=O)N(C)C)cn2c(=O)cc(N3CCOCC3)nc12` (single isomer, unassigned; (-)), the IC50 in data set [1] was found to be 11 nM. The hepatocyte CLint in data set [3] was found to be 13 µL/min/1e6 cells. The molecule also showed a solubility in data set [4] of 10 µM (≈ 4.75 µg/mL).
